Laboratory results published in ChEMBL document CHEMBL1157370, “Efficacy of a novel rifamycin derivative, ABI-0043, against Staphylococcus aureus in an experimental model of foreign-body infection” (Antimicrob Agents Chemother, 2007).
Converted amounts (≈) assume the structure as drawn.

How the values were obtained:
[1] = Ratio of peak drug level in albino guinea pig cage fluid at 12.5 mg/kg, ip to MIC for Staphylococcus aureus ATCC 29213; assay type: functional; settings: route intraperitoneal
Summary of the method: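 The peak cage-fluid concentration after a single ip dose was divided by the MIC. MIC was determined by macrotube dilution in cation-adjusted Mueller-Hinton broth with an inoculum of 5 × 10^5 CFU/ml, read visually as the lowest concentration with no growth. Tests were run in triplicate and the median reported.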

Staphylococcus aureus [2] = assay: Antibacterial activity against Staphylococcus aureus ATCC 29213 assessed as stationary-growth-phase minimal bactericidal concentration after 24 hrs by macrotube dilution method; assay type: functional; settings: ATCC 29213, 24 h
[3] = Cmax in albino guinea pig cage fluid at 3 mg/kg, ip administered as single dose; assay type: ADME, organism-based, Cavia porcellus, Interstitial fluid; design: dose 3 mg/kg, route intraperitoneal
Summary of the method: (§1)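 Noninfected cage-bearing guinea pigs given one ip dose. Cage fluid aspirated over 12 h, mixed with EDTA and centrifuged. Levels measured in triplicate by agar diffusion bioassay with S. pneumoniae ATCC 49619 indicator (detection limit 0.0005 μg/ml). Cmin taken 12 h post-dose; means ± SD from 12 aspirates.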

Staphylococcus aureus [4] = assay: Antibacterial activity against Staphylococcus aureus ATCC 29213 infected albino guinea pig tissue-cage infection model assessed as bacterial count at 12 mg/kg, ip administered every 12 hrs for 4 days measured during treatment period; assay type: functional; settings: route intraperitoneal
Summary of the method: (§2)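 Male albino guinea pigs (640–800 g) carrying four subcutaneous Teflon tissue cages; cages inoculated with 2 × 10^4 CFU S. aureus. Drug given ip in saline (5 ml total) every 12 h for 4 days, starting 24 h post-infection. Cage-fluid log10 CFU/ml measured on day 1 (baseline), day 4 before last dose (during treatment), and day 9 (5 days after treatment). ≥12 cages (3 animals) per regimen; mean reported.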

Staphylococcus aureus [5] = assay: Antibacterial activity against Staphylococcus aureus ATCC 29213 by macrotube dilution method; assay type: functional
Summary of the method: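 S. aureus from overnight culture, inoculum 5 × 10^5 CFU/ml, in cation-adjusted Mueller-Hinton broth; twofold? no—serial drug dilutions (tips changed each dilution) per CLSI macrotube method. MIC = lowest concentration with no visible growth. Run in triplicate, median reported.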

Staphylococcus aureus [6] = assay: Antibacterial activity against Staphylococcus aureus ATCC 29213 infected albino guinea pig tissue-cage infection model assessed as bacterial count at 12 mg/kg, ip administered every 12 hrs for 4 days measured after treatment period; assay type: functional; settings: route intraperitoneal; summary of the method: as §2
[7] = Cmax in albino guinea pig cage fluid at 12.5 mg/kg, ip administered every 12 hrs for 4 days; assay type: ADME, organism-based, Cavia porcellus, Interstitial fluid; design: dose 12.5 mg/kg, route intraperitoneal
Summary of the method: (§3)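 Noninfected guinea pigs with subcutaneous tissue cages received ip dosing, either a single dose or every 12 h for 4 days (multiple-dose values taken on day 4). Cage fluid was aspirated over 12 h, mixed with EDTA, centrifuged and stored at −20°C. Drug levels were measured by agar diffusion bioassay. Cmin was taken 12 h after dosing. Values are means ± SD from 12 aspirates.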

Staphylococcus aureus [8] = assay: Ratio of MBC for Staphylococcus aureus ATCC 29213 during stationary-growth phase to logarithmic-growth phase
Staphylococcus aureus [9] = assay: Antibacterial activity against Staphylococcus aureus ATCC 29213 infected albino guinea pig tissue-cage infection model assessed as infection cure rate at 12.5 mg/kg, ip administered every 12 hrs for 4 days; assay type: functional; settings: route intraperitoneal
Summary of the method: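 Guinea pig tissue-cage S. aureus infection (2 × 10^4 CFU per cage), treated ip every 12 h for 4 days, starting 24 h after inoculation. Cages were explanted 5 days after treatment ended, vortexed in 10 ml TSB and incubated at 37°C. After 24 h, 50 μl was plated on sheep blood agar. Cure rate is the fraction of cages with no growth; at least 12 cages per regimen.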

[10] = Cmin in albino guinea pig cage fluid at 12.5 mg/kg, ip administered as single dose measured after 12 hrs; assay type: ADME, organism-based, Cavia porcellus; design: dose 12.5 mg/kg, route intraperitoneal; settings: read-out: Cmin; summary of the method: as §3
[11] = Ratio of peak drug level in albino guinea pig cage fluid at 12.5 mg/kg, ip to MBC for Staphylococcus aureus ATCC 29213 during stationary-growth phase; settings: route intraperitoneal
Staphylococcus aureus [12] = assay: Antibacterial activity against Staphylococcus aureus ATCC 29213 assessed as logarithmic-growth-phase minimal bactericidal concentration after 24 hrs by macrotube dilution method; assay type: functional; settings: ATCC 29213, 24 h
Summary of the method: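 MBClog: cation-adjusted Mueller-Hinton broth, macrotube dilution, inoculum 5 × 10^5 CFU/ml taken from overnight culture; lowest concentration cutting initial count by >99.9% (3 log10 CFU/ml) after 24 h incubation. Run in triplicate, median reported.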

[13] = Cmin in albino guinea pig cage fluid at 3 mg/kg, ip administered as single dose measured after 12 hrs; assay type: ADME, organism-based, Cavia porcellus; design: dose 3 mg/kg, route intraperitoneal; settings: read-out: Cmin; summary of the method: as §1
Staphylococcus aureus [14] = assay: Antibacterial activity against Staphylococcus aureus ATCC 29213 infected albino guinea pig tissue-cage infection model assessed as infection cure rate at 3 mg/kg, ip administered every 12 hrs for 4 days; assay type: functional; settings: route intraperitoneal
Summary of the method: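 Guinea pig subcutaneous Teflon tissue-cage model infected with 2 × 10^4 CFU S. aureus. Drug given ip every 12 h for 4 days from 24 h post-infection. Cages removed on day 9, vortexed in 10 ml TSB, incubated 24 h at 37°C and plated on sheep blood agar. Cure rate = fraction of cages with no growth; ≥12 cages per regimen.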

[15] = Cmax in albino guinea pig cage fluid at 12.5 mg/kg, ip administered as single dose; assay type: ADME, organism-based, Cavia porcellus, Interstitial fluid; design: dose 12.5 mg/kg, route intraperitoneal; summary of the method: as §3
[16] = Cmin in albino guinea pig cage fluid at 5 mg/kg, ip administered as single dose measured after 12 hrs; assay type: ADME, organism-based, Cavia porcellus; design: dose 5 mg/kg, route intraperitoneal; settings: read-out: Cmin
Summary of the method: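 Single ip dose to noninfected cage-bearing guinea pigs. Cage fluid EDTA-treated and centrifuged, then assayed with E. coli V6311/65 bioassay (detection limit 0.01 μg/ml). Trough measured 12 h after dosing; means ± SD from 12 aspirates.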

in vivo = settings: guinea pig, cage fluid, ip, 5 mg/kg
Staphylococcus aureus [17] = assay: Antibacterial activity against Staphylococcus aureus ATCC 29213 infected albino guinea pig tissue-cage infection model assessed as bacterial count at 12.5 mg/kg, ip administered every 12 hrs after 4 days; assay type: functional; settings: route intraperitoneal
Summary of the method: (§4)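 Male albino guinea pigs (640 to 800 g) carried four subcutaneous perforated Teflon cages. After two weeks, sterility was confirmed and each cage was inoculated percutaneously with 2 × 10^4 CFU S. aureus in 200 μl. Treatment began 24 h later: ip every 12 h for 4 days (8 doses). Quantitative cage-fluid cultures were taken on day 1, before the last dose (day 4) and 5 days after treatment (day 9). At least 12 cages (3 animals) per regimen.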

Staphylococcus aureus [18] = assay: Antibacterial activity against Staphylococcus aureus ATCC 29213 infected albino guinea pig tissue-cage infection model assessed as bacterial count at 12.5 mg/kg, ip administered every 12 hrs after 5 days; assay type: functional; settings: route intraperitoneal; summary of the method: as §4

Row | Cmax [3] [ng/mL] | concentration at 12 h [13] [ng/mL] | Cmax [15] [ng/mL] | SMILES | Ratio [1] | MBC (Staphylococcus aureus [2]) [µg/mL] | log10CFU/ml (Staphylococcus aureus [4]) | MIC (Staphylococcus aureus [5]) [µg/mL] | log10CFU/ml (Staphylococcus aureus [6]) | Cmax [7] [ng/mL] | Ratio (Staphylococcus aureus [8]) | Activity (Staphylococcus aureus [9]) [%] | concentration at 12 h [10] [ng/mL] | Ratio [11] | MBC (Staphylococcus aureus [12]) [µg/mL] | Activity (Staphylococcus aureus [14]) [%] | concentration at 12 h [16] [ng/mL] | Cmax (in vivo) [ng/mL] | log10CFU/ml (Staphylococcus aureus [17]) | log10CFU/ml (Staphylococcus aureus [18])
1 | 110 | 40 | 1130 | CO[C@H]1/C=C/O[C@@]2(C)Oc3c(C)c(O)c4c(=O)c(c5oc6cc(N7CCN(C)CC7)cc(O)c6nc-5c4c3C2=O)NC(=O)/C(C)=C\C=C\[C@H](C)[C@H](O)[C@@H](C)[C@@H](O)[C@@H](C)[C@H](O)[C@@H]1C | 1130 | 0.25 (≈ 0.292 µM) | 3.24 | 0.001 (≈ 0.00117 µM) | 1.57 | 820 | 31.3 | 58 | 140 | 4.52 | 0.008 (≈ 0.00934 µM) | 8 |  |  |  | 
2 |  |  |  | C[C@H]1COc2c(N3CCN(C)CC3)c(F)cc3c(=O)c(C(=O)O)cn1c23.C[C@H]1COc2c(N3CCN(C)CC3)c(F)cc3c(=O)c(C(=O)O)cn1c23.O [LEVOFLOXACIN] |  | 40 |  | 0.16 |  |  | 125 |  |  |  | 0.32 |  | 10 | 970 |  | 
3 |  |  |  | CO[C@H]1/C=C/O[C@@]2(C)Oc3c(C)c(O)c4c(O)c(c(/C=N/N5CCN(C)CC5)c(O)c4c3C2=O)NC(=O)/C(C)=C\C=C\[C@H](C)[C@H](O)[C@@H](C)[C@@H](O)[C@@H](C)[C@H](OC(C)=O)[C@@H]1C [RIFAMPIN] |  | 3.6 (≈ 4.37 µM) |  | 0.016 (≈ 0.0194 µM) |  | 610 |  | 46 | 140 |  | 0.8 (≈ 0.972 µM) |  |  |  | 3.68 | 1.43
